Results from ChEMBL document CHEMBL1145556, “Development of potent and selective phosphinic peptide inhibitors of angiotensin-converting enzyme 2” (J Med Chem, 2008).

What was measured:
[1] = biological target: Angiotensin-converting enzyme 2 (Homo sapiens, UniProt Q9BYF1); assay: Inhibition of ACE2
Procedure, shortened: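 Recombinant ACE2 (0.3 nM final) preincubated with inhibitor for 45 min, then Mca-APK(Dnp) substrate (35 µM final) added. Run at 25 °C in 50 mM Hepes pH 6.8, 1 M NaCl, 10 µM ZnCl2. Fluorescence rise followed continuously (ex 320, em 405 nm) at under 10% substrate use. Triplicates at five inhibitor concentrations giving 20–80% inhibition; Ki by the Horovitz–Levitzki method.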

[2] = Inhibition of ACE
Procedure, shortened: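 Somatic ACE (0.5 nM) with Mca-Ala-Ser-Asp-Lys-Dpa-OH substrate (15 µM). Otherwise as for ACE2: 45 min enzyme–inhibitor preincubation, 25 °C, 50 mM Hepes pH 6.8, 1 M NaCl, 10 µM ZnCl2. Continuous fluorescence read-out (ex 320, em 405 nm) of initial rates. Triplicates at five concentrations spanning 20–80% inhibition; Ki by the Horovitz–Levitzki method.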

Carboxypeptidase A1 = biological target: T1, Carboxypeptidase A1 (Bos taurus, UniProt P00730); assay: Inhibition of bovine carboxypeptidase A
T1 sequence (P00730 whole entry): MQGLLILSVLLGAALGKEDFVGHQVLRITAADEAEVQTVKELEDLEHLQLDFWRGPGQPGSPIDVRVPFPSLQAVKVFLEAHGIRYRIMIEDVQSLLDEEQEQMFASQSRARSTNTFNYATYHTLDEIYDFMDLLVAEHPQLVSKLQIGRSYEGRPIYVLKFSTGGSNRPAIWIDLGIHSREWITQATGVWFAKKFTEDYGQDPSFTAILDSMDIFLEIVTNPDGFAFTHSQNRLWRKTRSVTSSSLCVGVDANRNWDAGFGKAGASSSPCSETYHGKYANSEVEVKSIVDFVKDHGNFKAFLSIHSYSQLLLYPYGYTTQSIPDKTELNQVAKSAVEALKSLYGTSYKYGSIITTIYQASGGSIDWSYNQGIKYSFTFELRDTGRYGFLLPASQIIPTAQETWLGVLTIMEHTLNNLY
Procedure, shortened: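 Bovine pancreatic carboxypeptidase A (0.5 nM) mixed with inhibitor in 50 mM Tris-HCl, 1 M NaCl, pH 7.5. Reaction started by adding furylacryloyl-Phe-Phe (50 µM).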

Sequence of Angiotensin-converting enzyme 2 (Q9BYF1 whole entry): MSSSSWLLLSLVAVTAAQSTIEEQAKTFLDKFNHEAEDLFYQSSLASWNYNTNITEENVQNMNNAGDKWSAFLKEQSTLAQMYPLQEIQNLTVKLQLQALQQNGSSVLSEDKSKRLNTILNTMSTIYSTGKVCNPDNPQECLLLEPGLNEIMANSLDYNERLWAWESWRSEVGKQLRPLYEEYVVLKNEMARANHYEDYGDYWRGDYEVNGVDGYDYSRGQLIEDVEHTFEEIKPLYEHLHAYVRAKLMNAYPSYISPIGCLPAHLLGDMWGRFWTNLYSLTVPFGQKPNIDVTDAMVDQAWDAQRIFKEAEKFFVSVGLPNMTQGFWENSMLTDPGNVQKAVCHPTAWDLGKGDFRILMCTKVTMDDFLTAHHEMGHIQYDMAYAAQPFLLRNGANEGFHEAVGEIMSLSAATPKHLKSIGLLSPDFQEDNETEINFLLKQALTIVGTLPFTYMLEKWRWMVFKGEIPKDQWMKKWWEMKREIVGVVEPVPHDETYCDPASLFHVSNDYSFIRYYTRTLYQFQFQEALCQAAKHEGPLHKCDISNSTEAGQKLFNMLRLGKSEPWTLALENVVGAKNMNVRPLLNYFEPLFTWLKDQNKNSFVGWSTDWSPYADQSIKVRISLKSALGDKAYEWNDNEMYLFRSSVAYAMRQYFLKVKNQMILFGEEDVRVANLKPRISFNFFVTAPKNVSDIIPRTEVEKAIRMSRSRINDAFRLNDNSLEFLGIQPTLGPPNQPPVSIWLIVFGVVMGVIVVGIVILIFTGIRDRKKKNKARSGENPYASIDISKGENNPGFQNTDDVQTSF

| SMILES | Ki [1] [nM] | Ki [2] [nM] | Ki (Carboxypeptidase A1) [nM] |
| --- | --- | --- | --- |
| CC(=O)N[C@H](C(=O)N1CCC[C@@H]1P(=O)(O)C[C@@H](Cc1ccccc1)C(=O)O)C(C)C | 6.6 |  |  |
| CC(=O)N[C@@H](Cc1ccccc1)C(=O)N1CCC[C@@H]1P(=O)(O)C[C@@H](Cc1ccccc1)C(=O)O | 5.2 |  |  |
| CC(=O)N[C@@H](CCCCN)C(=O)N1CCC[C@@H]1P(=O)(O)C[C@@H](Cc1ccccc1)C(=O)O | 6.5 |  |  |
| C[C@@H](NC(=O)OCc1ccccc1)P(=O)(O)C[C@@H](Cc1ccccc1)C(=O)O | > 10000 |  |  |
| CC(C)C[C@@H](N)P(=O)(O)C[C@@H](Cc1ccccc1)C(=O)O | > 10000 |  |  |
| CC(=O)N[C@@H](Cc1ccc(O)cc1)C(=O)N1CCC[C@@H]1P(=O)(O)C[C@@H](Cc1ccccc1)C(=O)O | 5.2 |  |  |
| O=C(O)[C@H](Cc1ccccc1)CP(=O)(O)[C@H]1CCCN1 | > 10000 |  |  |
| CC(=O)N[C@@H](CC(C)C)C(=O)N1CCC[C@@H]1P(=O)(O)CC(Cc1cc(-c2ccccc2)no1)C(=O)O (stereo partly specified) | 1.25 | > 10000 | 35 |
| CC(=O)N[C@@H](Cc1c[nH]cn1)C(=O)N1CCC[C@@H]1P(=O)(O)CC(Cc1cc(-c2ccccc2)no1)C(=O)O (stereo partly specified) | 0.4 | > 10000 | 1050 |
| C[C@@H](N)P(=O)(O)C[C@@H](Cc1ccccc1)C(=O)O | > 10000 |  |  |
| O=C(N[C@H](Cc1ccccc1)P(=O)(O)C[C@@H](Cc1ccccc1)C(=O)O)OCc1ccccc1 | > 10000 |  |  |
| CC(=O)N[C@@H](Cc1c[nH]cn1)C(=O)N1CCC[C@@H]1P(=O)(O)C[C@@H](Cc1ccccc1)C(=O)O (stereo in doubt; 34) | 2.1 |  |  |
| N[C@H](Cc1ccccc1)P(=O)(O)C[C@@H](Cc1ccccc1)C(=O)O | > 10000 |  |  |
| CC(=O)N[C@@H](Cc1c[nH]cn1)C(=O)N[C@H](CC(C)C)P(=O)(O)C[C@@H](Cc1ccccc1)C(=O)O | 800 |  | 175 |
| CC(=O)N[C@@H](CC(C)C)C(=O)N1CCC[C@@H]1P(=O)(O)C[C@@H](Cc1ccccc1)C(=O)O (stereo in doubt; 28) | 0.35 |  |  |
| CC(=O)N[C@@H](Cc1c[nH]cn1)C(=O)N[C@H](CC(C)C)P(=O)(O)CC(Cc1cc(-c2ccccc2)no1)C(=O)O (stereo partly specified) | 220 |  | > 10000 |
| CC(C)C[C@@H](NC(=O)OCc1ccccc1)P(=O)(O)C[C@@H](Cc1ccccc1)C(=O)O | 8000 |  |  |
| CC(=O)N[C@@H](CCC(=O)O)C(=O)N1CCC[C@@H]1P(=O)(O)C[C@@H](Cc1ccccc1)C(=O)O | 7 |  |  |
| CC(=O)N[C@@H](CC(C)C)C(=O)N[C@H](Cc1ccccc1)P(=O)(O)C[C@@H](Cc1ccccc1)C(=O)O | 920 |  | 0.3 |
| CC(=O)N[C@@H](C)C(=O)N1CCC[C@@H]1P(=O)(O)C[C@@H](Cc1ccccc1)C(=O)O | 7.5 |  |  |
| CC(C)C[C@H](CP(=O)(O)[C@H]1CCCN1C(=O)OCc1ccccc1)C(=O)O | 300 |  |  |
| C[C@H](CP(=O)(O)[C@H]1CCCN1C(=O)OCc1ccccc1)C(=O)O | 3000 |  |  |
| CC(=O)N[C@@H](Cc1c[nH]cn1)C(=O)N1CCC[C@@H]1P(=O)(O)C[C@@H](Cc1ccccc1)C(=O)O (stereo in doubt) | 0.7 | > 10000 | 60 |
| CC(=O)N[C@@H](CC(C)C)C(=O)N1CCC[C@@H]1P(=O)(O)C[C@@H](Cc1ccccc1)C(=O)O (stereo in doubt) | 0.13 | > 10000 | 0.5 |
| O=C(O)[C@H](Cc1ccccc1)CP(=O)(O)[C@H]1CCCN1C(=O)OCc1ccccc1 | 300 |  |  |
